# Results as given in ChEMBL document CHEMBL1145924 (J Med Chem, 2003).
# Several values for one entry are separate records, joined by “and”; a condition that tells them apart may be missing. Equal entries are not always repeated.
# Legend:
# Histamine H1 receptor [1] = target: T1, Histamine H1 receptor (Cavia porcellus, UniProt P31389); test: Effective concentration against histamine H1 receptor in endothelium-Denuded rings of guinea pig Aorta
# Cavia porcellus [2] = organism: Cavia porcellus; test: Apparent pA2 value at 3 nM concentration of mepyramine in guinea pig ileum; format: functional; conditions: read-out: pA2 (converted)
# [3] = target: Histamine H1 receptor (Cavia porcellus) (UniProt P31389); test: Concentration required for agonistic activity against histamine in guinea pig ileum; format: functional, tissue-based
# Sequence of Histamine H1 receptor (Cavia porcellus) (P31389 whole entry): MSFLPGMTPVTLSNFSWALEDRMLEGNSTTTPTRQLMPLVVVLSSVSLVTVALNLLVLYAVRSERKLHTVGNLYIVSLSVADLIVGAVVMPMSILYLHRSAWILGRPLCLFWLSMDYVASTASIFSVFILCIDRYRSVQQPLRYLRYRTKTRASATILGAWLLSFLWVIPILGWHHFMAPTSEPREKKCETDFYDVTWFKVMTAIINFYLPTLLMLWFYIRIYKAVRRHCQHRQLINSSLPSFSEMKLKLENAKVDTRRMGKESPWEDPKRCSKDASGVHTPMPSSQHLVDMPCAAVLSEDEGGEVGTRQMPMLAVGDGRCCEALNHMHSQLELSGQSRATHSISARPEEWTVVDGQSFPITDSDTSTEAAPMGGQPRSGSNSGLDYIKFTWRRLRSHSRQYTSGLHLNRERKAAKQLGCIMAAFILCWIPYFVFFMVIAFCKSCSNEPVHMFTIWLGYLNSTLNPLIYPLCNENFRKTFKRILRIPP
# [4] = target: Histamine H1 receptor (Cavia porcellus) (UniProt P31389); test: Maximum response (E max) against histamine H1 receptor in guinea pig ileum; format: tissue-based
# [5] = target: Histamine H1 receptor (Cavia porcellus) (UniProt P31389); test: (§1) Equilibrium dissociation constant (pKp) against histamine H1 receptor in guinea pig ileum; format: tissue-based
# Histamine H1 receptor [6] = target: T1, Histamine H1 receptor; test: Effective concentration against histamine H1 receptor in guinea pig ileum; format: tissue-based
# [7] = target: Histamine H2 receptor (Cavia porcellus) (UniProt P47747); conditions: Cardiac atrium
# Sequence of Histamine H2 receptor (Cavia porcellus) (P47747 whole entry): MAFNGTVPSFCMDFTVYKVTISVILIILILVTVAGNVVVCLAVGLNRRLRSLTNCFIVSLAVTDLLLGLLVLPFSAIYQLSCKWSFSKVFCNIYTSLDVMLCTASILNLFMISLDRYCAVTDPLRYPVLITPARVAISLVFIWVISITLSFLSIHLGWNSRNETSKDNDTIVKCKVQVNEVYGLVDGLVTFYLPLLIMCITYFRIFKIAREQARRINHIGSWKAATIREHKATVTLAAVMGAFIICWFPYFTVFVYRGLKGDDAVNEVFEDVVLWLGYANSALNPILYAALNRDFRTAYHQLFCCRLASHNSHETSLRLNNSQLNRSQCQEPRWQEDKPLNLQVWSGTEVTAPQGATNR
# Histamine H3 receptor = Histamine H3 receptor (Cavia porcellus, UniProt Q9JI35); test: Tested for Antagonistic activity at histamine H3 receptor in guinea pig ileal longitudinal muscle in the presence of mepyramine at a concentration of 1-3 micro M; format: functional; conditions: read-out: pA2 (converted)
# Sequence of Histamine H3 receptor (Q9JI35 whole entry): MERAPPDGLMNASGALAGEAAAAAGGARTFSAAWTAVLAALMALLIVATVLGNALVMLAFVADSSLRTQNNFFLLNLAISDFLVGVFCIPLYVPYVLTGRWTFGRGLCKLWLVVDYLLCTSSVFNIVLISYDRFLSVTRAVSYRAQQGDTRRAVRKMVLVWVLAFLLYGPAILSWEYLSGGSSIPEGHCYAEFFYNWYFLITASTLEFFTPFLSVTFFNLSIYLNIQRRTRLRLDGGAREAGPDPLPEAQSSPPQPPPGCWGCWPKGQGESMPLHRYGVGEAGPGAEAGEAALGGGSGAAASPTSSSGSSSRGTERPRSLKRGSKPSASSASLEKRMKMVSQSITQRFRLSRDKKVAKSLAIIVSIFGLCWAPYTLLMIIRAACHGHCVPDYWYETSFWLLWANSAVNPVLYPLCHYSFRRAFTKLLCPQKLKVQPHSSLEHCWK
# Summary of the method: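 Field-stimulated ileal longitudinal muscle (15 V, 0.5 ms, 0.1 Hz), 37 °C, mepyramine 1–3 μM throughout. […] Antagonists used only at concentrations not blocking M3 receptors; apparent pA2 from rightward shift.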
# [8] = target: Histamine H1 receptor (Cavia porcellus) (UniProt P31389); test: Maximum response (E max) against H1 receptor in guinea pig ileum; format: tissue-based
# [9] = target: Muscarinic acetylcholine receptor M3 (Cavia porcellus, UniProt Q8VH26); test: Antagonistic activity for carbachol induced contractions in guinea pig ileum against Muscarinic acetylcholine receptor M3 in the presence of mepyramine at a concentration of 1-3 micro M; format: functional, tissue-based; conditions: read-out: pA2 (converted)
# Sequence of Muscarinic acetylcholine receptor M3 (Q8VH26 whole entry): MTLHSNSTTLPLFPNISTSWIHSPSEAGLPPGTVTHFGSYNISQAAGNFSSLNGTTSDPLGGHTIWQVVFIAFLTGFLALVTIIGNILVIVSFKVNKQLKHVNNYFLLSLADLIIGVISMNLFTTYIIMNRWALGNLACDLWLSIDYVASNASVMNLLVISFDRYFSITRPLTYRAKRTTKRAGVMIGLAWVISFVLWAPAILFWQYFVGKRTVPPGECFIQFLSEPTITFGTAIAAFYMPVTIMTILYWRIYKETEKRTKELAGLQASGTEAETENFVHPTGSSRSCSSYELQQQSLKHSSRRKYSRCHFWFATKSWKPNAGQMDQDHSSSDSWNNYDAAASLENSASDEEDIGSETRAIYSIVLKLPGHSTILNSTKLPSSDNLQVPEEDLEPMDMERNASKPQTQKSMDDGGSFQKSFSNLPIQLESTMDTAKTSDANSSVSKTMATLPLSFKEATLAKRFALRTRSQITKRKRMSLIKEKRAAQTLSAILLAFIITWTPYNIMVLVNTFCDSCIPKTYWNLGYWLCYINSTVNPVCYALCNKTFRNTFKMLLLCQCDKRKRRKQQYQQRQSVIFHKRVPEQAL
# Cavia porcellus [10] = organism: Cavia porcellus; test: Apparent pA2 value of compound at 3 nM concentration of mepyramine in guinea pig ileum
# Cavia porcellus [11] = organism: Cavia porcellus; test: tissue or blood; conditions: Ileum, read-out: pA2 (converted)
# Cavia porcellus [12] = organism: Cavia porcellus; test: Full pA2 value of compound at 2-100 nM concentration of mepyramine in guinea pig ileum; format: functional; conditions: read-out: pA2 (converted)
# [13] = target: Histamine H1 receptor (Rattus norvegicus) (UniProt P31390); test: Maximum response (E max) against H1 receptor in rat aorta; format: tissue-based
# Sequence of Histamine H1 receptor (Rattus norvegicus) (P31390 whole entry): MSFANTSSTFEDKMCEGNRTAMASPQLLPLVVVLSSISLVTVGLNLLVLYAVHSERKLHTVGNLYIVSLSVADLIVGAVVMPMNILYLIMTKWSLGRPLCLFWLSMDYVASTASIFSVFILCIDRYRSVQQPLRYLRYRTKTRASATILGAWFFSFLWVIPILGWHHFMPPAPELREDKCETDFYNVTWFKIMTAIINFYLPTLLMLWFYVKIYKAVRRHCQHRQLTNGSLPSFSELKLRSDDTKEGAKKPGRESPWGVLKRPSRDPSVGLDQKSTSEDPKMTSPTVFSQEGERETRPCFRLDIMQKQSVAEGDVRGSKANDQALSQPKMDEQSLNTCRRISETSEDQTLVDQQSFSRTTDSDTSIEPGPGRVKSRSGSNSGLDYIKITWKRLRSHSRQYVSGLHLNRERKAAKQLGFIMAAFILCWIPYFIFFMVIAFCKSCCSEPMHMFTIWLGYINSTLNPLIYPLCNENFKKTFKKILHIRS
# [14] = target: Histamine H1 receptor (Cavia porcellus) (UniProt P31389); test: Concentration required for agonistic activity against histamine H1 receptor in guinea pig ileum; format: functional, tissue-based
# [15] = target: Histamine H1 receptor (Cavia porcellus) (UniProt P31389); test: Maximum response (E max) against Histamine H1 receptor in guinea pig ileum; format: tissue-based
# Histamine H1 receptor [16] = target: T2, Histamine H1 receptor (Rattus norvegicus, UniProt P31390); test: Apparent pA2 value of compound at 50 nM concentration of mepyramine in rat aorta; format: functional, tissue-based; conditions: read-out: pA2 (converted)
# T2 sequence (P31390 whole entry): as above
# Histamine H2 receptor = Histamine H2 receptor (Cavia porcellus, UniProt P47747); test: Tested for inhibition of histamine H2 receptor-induced rise in heart rate in guinea pig right atrium in the presence of mepyramine at a concentration of 0.3 micro M; format: tissue-based, Cardiac atrium
# Sequence of Histamine H2 receptor (P47747 whole entry): as the sequence (P47747 whole entry) above
# Histamine H1 receptor [17] = target: T2, Histamine H1 receptor; test: (§2) Effective concentration against histamine H1 receptor in rat aorta
# Histamine H1 receptor [18] = target: T1, Histamine H1 receptor; test: Apparent pA2 value of compound at 10 nM concentration of mepyramine in guinea pig aorta
# Cavia porcellus [19] = organism: Cavia porcellus; test: Apparent pD2 value of compound at 3 nM concentration of mepyramine in guinea pig ileum; format: functional
# Histamine H1 receptor [20] = target: T2, Histamine H1 receptor; test: as §2; format: tissue-based
# [21] = target: Histamine H1 receptor (Cavia porcellus) (UniProt P31389); test: as §1; format: functional, tissue-based
# Histamine H1 receptor [22] = target: T1, Histamine H1 receptor; test: Apparent pA2 value of compound at 10 nM concentration of mepyramine in guinea pig aorta; remark: listed apart in the source
# Cavia porcellus [23] = organism: Cavia porcellus; test: Full pA2 value of compound at 3-30 nM concentration of mepyramine in guinea pig ileum; format: functional; conditions: read-out: pA2 (converted)
# Cavia porcellus [24] = organism: Cavia porcellus; test: Apparent pA2 value of compound at 10 nM concentration of mepyramine in guinea pig aorta
# Histamine H1 receptor [25] = target: T1, Histamine H1 receptor; test: as above; remark: listed apart in the source
# Cavia porcellus [26] = organism: Cavia porcellus; test: Apparent pA2 value of compound at 100 nM concentration of mepyramine in guinea pig aorta
# T1 sequence (P31389 whole entry): as the sequence (P31389 whole entry) above
EC50 (Histamine H1 receptor [1]) [nM],Concentration [3] [µM],Emax [4],pKp [5],EC50 (Histamine H1 receptor [6]) [nM],pD2 [7],Kb (Histamine H3 receptor) [nM],Kb [9] [nM],Compound,Kb (Cavia porcellus [2]) [nM],further results
39.8,,,,,,,,CNCCc1cnc(CCC(c2ccccc2)c2ccccc2)[nH]1,,
,10,48%,6.18,117,4.05,,,c1ccc(C(CCc2nc(CCNCCCc3cccnc3)c[nH]2)c2ccccc2)cc1,1.82,
,3,,7.13,21.4,4.96,> 316,457,c1ccc(C(CCc2nc(CCNCCCc3ccccn3)c[nH]2)c2ccccc2)cc1,,Emax [8]: 80%; Kb (Cavia porcellus [10]): 1.66 nM
,,,,,,,,NCCc1c[nH]cn1 [HISTAMINE],,Kb (Cavia porcellus [11]): 0.851 nM
,3,83%,6.74,15.5,5.02,> 316,513,c1ccc(C(CCc2nc(CCNCCCCCc3ccccn3)c[nH]2)c2ccccc2)cc1,1.82,
9.77,,,7.67,5.5,,> 1000,4790,c1ccc(C(CCc2nc(CCNCCc3cnc[nH]3)c[nH]2)c2ccccc2)cc1,,Kb (Cavia porcellus [12]): 1.48 nM; Emax [13]: 56%; Concentration [14]: 0.1 µM; Emax [15]: 96%; Kb (Histamine H1 receptor [16]): 9.55 nM; Emax [8]: 96%; EC50 (Histamine H2 receptor): 10000 nM; EC50 (Histamine H1 receptor [17]): 295 nM; Kb (Histamine H1 receptor [18]): 3.24 nM
,10,57%,5.9,95.5,4.12,,,c1ccc(C(CCc2nc(CCNCCCCCc3ccncc3)c[nH]2)c2ccccc2)cc1,,pD2 (Cavia porcellus [19]): 8.63
81.3,10,92%,,21.4,4.37,> 501,5010,c1ccc(C(CCc2nc(CCNCCc3ccccn3)c[nH]2)c2ccccc2)cc1,,Emax [13]: 59%; EC50 (Histamine H1 receptor [20]): 525 nM; Kb (Histamine H1 receptor [16]): 10.5 nM; Emax [8]: 92%; pKp [21]: 7.15; Kb (Cavia porcellus [10]): 1.74 nM; Kb (Histamine H1 receptor [22]): 4.37 nM
,3,84%,6.61,26.3,5.25,> 316,562,c1ccc(C(CCc2nc(CCNCCCCCc3cccnc3)c[nH]2)c2ccccc2)cc1,1.48,
14.1,3,89%,7.45,6.92,4.78,> 501,741,c1ccc(C(CCc2nc(CCNCCCCc3ccccn3)c[nH]2)c2ccccc2)cc1,,Emax [13]: 65%; Kb (Histamine H1 receptor [16]): 6.17 nM; Emax [8]: 89%; Kb (Cavia porcellus [23]): 0.661 nM; EC50 (Histamine H1 receptor [17]): 240 nM; Kb (Histamine H1 receptor [22]): 1.62 nM
,10,86%,6.17,123,4.12,10.2,417,c1ccc(C(CCc2nc(CCNCCCCc3c[nH]cn3)c[nH]2)c2ccccc2)cc1,,Kb (Cavia porcellus [10]): 1.7 nM
,,100% and 84%,6.04,,,,,NCCc1c[nH]c(CCC(c2ccccc2)c2ccccc2)n1,,Emax [13]: 50%; Concentration [14]: 3 µM; Kb (Cavia porcellus [24]): 0.977 nM
,10,78%,6.02,115,4.37,> 501,1000,c1ccc(C(CCc2nc(CCNCCc3ccncc3)c[nH]2)c2ccccc2)cc1,1.48,
,10,48%,5.69,269,4.36,,,c1ccc(C(CCc2nc(CCNCCCc3ccncc3)c[nH]2)c2ccccc2)cc1,,pD2 (Cavia porcellus [19]): 8.49
83.2,10,64%,6.52,77.6,4.62,> 501,7080,c1ccc(C(CCc2nc(CCNCCc3cccnc3)c[nH]2)c2ccccc2)cc1,0.851,Emax [8]: 64%; Kb (Histamine H1 receptor [25]): 3.24 nM
,10,84%,6.56,24,4.59,,,c1ccc(C(CCc2nc(CCNCCCCc3ccncc3)c[nH]2)c2ccccc2)cc1,1.12,
,,,6.45,,,,,CNCCc1c[nH]c(CCC(c2ccccc2)c2ccccc2)n1,,Kb (Cavia porcellus [26]): 1.78 nM
,3,88%,6.88,13.5,4.77,,,c1ccc(C(CCc2nc(CCNCCCCc3cccnc3)c[nH]2)c2ccccc2)cc1,1.7,
158,,,,,,,,NCCc1cnc(CCC(c2ccccc2)c2ccccc2)[nH]1,,
,0.1,95%,7.14,13.5,3.92,123,776,c1ccc(C(CCc2nc(CCNCCCc3c[nH]cn3)c[nH]2)c2ccccc2)cc1,1.86,
